Legend:
Glutamate receptor 2 [1] = molecular target: T1, Glutamate receptor 2 (Homo sapiens, UniProt P42262); assay: Positive allosteric modulation of human GluA2 AMPAR flip isomer expressed in Dox-inducible cells at 125 uM measured every 5 mins by BD calcium indicator dye based-fluorescence analysis in presence of glutamate; type: cell-based
[2] = molecular target: T2, Glutamate NMDA receptor; GRIN1/GRIN2A (Homo sapiens, UniProt Q05586+Q12879); assay: Positive allosteric modulation of GluN1/GluN2A NMDAR (unknown origin) expressed in Dox-inducible cells at 125 uM measured every 5 mins by BD calcium indicator dye based-fluorescence analysis in presence of glutamate/glycine; type: cell-based
Summary of the method: (§1)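 GluN2A-containing NMDAR cell line, harvested, seeded, doxycycline 2 µg/mL overnight with 500 µM ketamine for protection, then washed and loaded with calcium dye for 50 min. Compound added at 2x concentration in 2x EC30 Glu (EC30 set daily from Glu dose-response); saturating Gly throughout; fluorescence recorded over 5 min.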

[3] = molecular target: T2, Glutamate NMDA receptor; GRIN1/GRIN2A; assay: Positive allosteric modulation of GluN1/GluN2A NMDAR (unknown origin) expressed in Dox-inducible cells measured every 5 mins by BD calcium indicator dye based-fluorescence analysis in presence of glutamate/glycine; type: cell-based; summary of the method: as §1
human MDR1 (P-gp) = assay: Efflux ratio of permeability from basolateral to apical over apical to basolateral side in MDCK cells expressing human MDR1; type: ADME, cell-based, Canis lupus familiaris; settings: dog
Glutamate receptor 2 [4] = molecular target: T1, Glutamate receptor 2; assay: Positive allosteric modulation of human GluA2 AMPAR flop isomer expressed in Dox-inducible cells at 125 uM measured every 5 mins by BD calcium indicator dye based-fluorescence analysis in presence of glutamate; type: cell-based
Glutamate receptor 2 [5] = molecular target: T1, Glutamate receptor 2; assay: Positive allosteric modulation of human GluA2 AMPAR flop isomer expressed in Dox-inducible cells measured every 5 mins by BD calcium indicator dye based-fluorescence analysis in presence of glutamate; type: cell-based
Glutamate receptor 2 [6] = molecular target: T1, Glutamate receptor 2; assay: Positive allosteric modulation of human GluA2 AMPAR flip isomer expressed in Dox-inducible cells measured every 5 mins by BD calcium indicator dye based-fluorescence analysis in presence of glutamate; type: cell-based

T1 sequence (P42262 whole entry): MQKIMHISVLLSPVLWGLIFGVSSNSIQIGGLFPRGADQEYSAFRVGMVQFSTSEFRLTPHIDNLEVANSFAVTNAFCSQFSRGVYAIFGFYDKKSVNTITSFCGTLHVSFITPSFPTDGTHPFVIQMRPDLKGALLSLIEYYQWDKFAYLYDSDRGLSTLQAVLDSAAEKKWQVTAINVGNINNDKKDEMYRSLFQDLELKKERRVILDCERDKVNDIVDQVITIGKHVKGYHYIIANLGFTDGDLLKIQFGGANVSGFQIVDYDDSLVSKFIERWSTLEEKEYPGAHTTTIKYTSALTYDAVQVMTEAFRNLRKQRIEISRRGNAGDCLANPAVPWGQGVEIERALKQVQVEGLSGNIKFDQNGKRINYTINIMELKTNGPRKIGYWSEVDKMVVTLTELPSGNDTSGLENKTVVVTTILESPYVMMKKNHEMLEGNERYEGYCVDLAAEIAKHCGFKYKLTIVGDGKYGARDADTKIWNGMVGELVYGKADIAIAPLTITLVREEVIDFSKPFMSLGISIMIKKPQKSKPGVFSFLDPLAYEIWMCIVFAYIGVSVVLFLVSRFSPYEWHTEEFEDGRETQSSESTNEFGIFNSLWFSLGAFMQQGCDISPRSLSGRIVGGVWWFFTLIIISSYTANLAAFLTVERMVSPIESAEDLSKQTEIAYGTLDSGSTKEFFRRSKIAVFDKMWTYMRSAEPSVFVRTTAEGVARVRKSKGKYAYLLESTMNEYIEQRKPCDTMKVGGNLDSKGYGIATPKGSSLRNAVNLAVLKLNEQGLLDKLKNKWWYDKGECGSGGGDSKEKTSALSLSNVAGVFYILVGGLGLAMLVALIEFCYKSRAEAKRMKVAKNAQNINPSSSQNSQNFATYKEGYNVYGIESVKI

Structure (SMILES) | %max (Glutamate receptor 2 [1]) [%] | %max [2] [%] | EC50 [3] [nM] | efflux ratio (human MDR1 (P-gp)) | %max (Glutamate receptor 2 [4]) [%] | EC50 (Glutamate receptor 2 [5]) [µM] | EC50 (Glutamate receptor 2 [6]) [µM]
CCNC(=O)c1c(C)sc2nc(Cn3nc(C(F)(F)F)cc3C3CC3)cc(=O)n12 | 54 | 147 | 536 | 2.2 | 60 | 6.4 | –
CCNC(=O)c1c(C)sc2nc(Cc3cccc(C#N)c3)cc(=O)n12 | 10 | 71 | 62200 | 25 | 8 | 53.7 | 32.9
CCNC(=O)c1c(C)sc2nc(C(C)c3cccc(C(F)(F)F)c3F)cc(=O)n12 (racemic) | 4 | 75 | 3100 | 2.2 | 8 | – | –
CCN(Cc1cc(=O)n2c(C(C)C)c(C)sc2n1)c1ccc(F)cc1 | 15 | 129 | 685 | 1.3 | 1 | – | 34.4
CCN(Cc1cc(=O)n2c(C3CC3)c(C)sc2n1)c1ccc(F)cc1 | 35 | 168 | 394 | 0.8 | 31 | 9.8 | 34
CCNC(=O)c1c(C)sc2nc(Cn3nc(C(F)(F)F)cc3OCC(C)C)cc(=O)n12 | 3 | 60 | 57100 | 3.7 | 10 | – | –
CCNC(=O)c1c(C)sc2nc(Cn3ccc(C(F)(F)F)n3)cc(=O)n12 | 2 | 99 | 17000 | 21.5 | 1 | – | –
CCN(Cc1cc(=O)n2c(C(C)(C)O)c(C)sc2n1)c1ccc(F)cc1 | 65 | 157 | 63 | 1 | 5 | 2.4 | 12.4
CCN(Cc1cc(=O)n2c(CCCO)c(C)sc2n1)c1ccc(F)cc1 | 37 | 169 | 183 | 1 | 45 | 1.5 | 33.2
Cc1sc2nc(Cn3nc(C(F)(F)F)cc3Cl)cc(=O)n2c1[C@@H]1C[C@H]1C#N | 91 | 151 | 29.5 | 5.3 | 93 | 0.073 | 0.702
CCNC(=O)c1c(C)sc2nc(Cc3cc(C#N)ccc3Cl)cc(=O)n12 | 1 | 94 | 12900 | 22 | 0 | – | –
CCNC(=O)c1c(C)sc2nc(Cn3nc(C(F)(F)F)cc3C)cc(=O)n12 | 8 | 128 | 4900 | 33 | 19 | – | –
CCN(Cc1cc(=O)n2c(-c3cncnc3)c(C)sc2n1)c1ccc(F)cc1 | 56 | 148 | 137 | 1.2 | 16 | 0.972 | –
CCN(Cc1cc(=O)n2c(C#N)c(C)sc2n1)c1ccc(F)cc1 | 13 | 181 | 129 | 0.9 | 60 | 10.7 | 66.6
CCNC(=O)c1c(C)sc2nc(CNc3ccc(F)cc3)cc(=O)n12 | 8 | 123 | 7000 | 5.8 | 19 | – | –
CCN(Cc1cc(=O)n2c(C(=O)NC)c(C)sc2n1)c1ccc(F)cc1 | 18 | 185 | 131 | 9.8 | 38 | – | –
CCN(Cc1cc(=O)n2c(CO)c(C)sc2n1)c1ccc(F)cc1 | 39 | 153 | 649 | 1.1 | 83 | 1.9 | 66.3
CCN(Cc1cc(=O)n2c(C3CCC3)c(C)sc2n1)c1ccc(F)cc1 | 38 | 122 | 2600 | – | 20 | 8.6 | 35.9
Cc1sc2nc(Cc3cccc(C(F)(F)F)c3F)cc(=O)n2c1C1CC1CO (racemic) | 57 | 117 | 454 | 0.51 | 27 | 0.359 | 1.7
CCCN(Cc1cc(=O)n2c(C(=O)NCC)c(C)sc2n1)c1ccc(F)cc1 | 5 | 171 | 132 | 12.6 | 32 | 48.7 | –
CCN(Cc1cc(=O)n2c(-c3cccnc3)c(C)sc2n1)c1ccc(F)cc1 | 75 | 144 | 168 | 1.2 | 11 | 4.5 | 33.8
CCN(Cc1cc(=O)n2cc(C)sc2n1)c1ccc(F)cc1 | 95 | 150 | 312 | 1 | 93 | 0.245 | 0.252
CCNC(=O)c1c(C)sc2nc(Cc3cccc(C(F)(F)F)c3)cc(=O)n12 | 18 | 113 | 1900 | 20 | 21 | 66.2 | –
Cc1sc2nc(Cc3cccc(C#N)c3F)cc(=O)n2c1C1CC1CO (racemic) | 38 | 160 | 900 | 3.6 | 23 | 1.1 | 32.6
CCN(Cc1cc(=O)n2c(C(C)O)c(C)sc2n1)c1ccc(F)cc1 (racemic) | 37 | 154 | 183 | 0.6 | 30 | 5.5 | 32.3
CCNC(=O)c1c(C)sc2nc(Cc3cccc(C#N)c3F)cc(=O)n12 | 3 | 102 | 9100 | 3.1 | 3 | – | –
CCNC(=O)c1c(C)sc2nc(Cc3cc(C#N)ccc3C3CC3)cc(=O)n12 | 2 | 102 | 17500 | 44 | 2 | – | –
CCNC(=O)c1c(C)sc2nc(Cn3nc(C(F)(F)F)cc3OCC)cc(=O)n12 | 32 | 144 | 414 | 57 | 43 | 9.1 | –
CCNC(=O)c1c(C)sc2nc(CN(C)c3ccc(F)cc3)cc(=O)n12 | 2 | 159 | 434 | 8.6 | 2 | – | –
CCNC(=O)c1c(C)sc2nc(CN(CC)c3ccc(F)cn3)cc(=O)n12 | 6 | 170 | 1700 | 22 | 13 | – | –
